Reference: ChEMBL document CHEMBL1146234, “Synthesis and biological evaluation of N-pyrazolyl-N'-alkyl/benzyl/phenylureas: a new class of potent inhibitors of interleukin 8-induced neutrophil chemotaxis” (J Med Chem, 2007)
Activity calls are given as the source filed them. The rule behind the calls is not given here.

Assays:
[1] = target: RAC-alpha serine/threonine-protein kinase (Homo sapiens) (UniProt P31749); assay: Binding affinity to Akt1
[2] = target: Proto-oncogene tyrosine-protein kinase Src (Homo sapiens) (UniProt P12931); assay: Binding affinity to SRC
[3] = target: T1, C-C chemokine receptor type 1 (Homo sapiens) (UniProt P32246); assay: Binding affinity to CCR1
T1 sequence (whole entry): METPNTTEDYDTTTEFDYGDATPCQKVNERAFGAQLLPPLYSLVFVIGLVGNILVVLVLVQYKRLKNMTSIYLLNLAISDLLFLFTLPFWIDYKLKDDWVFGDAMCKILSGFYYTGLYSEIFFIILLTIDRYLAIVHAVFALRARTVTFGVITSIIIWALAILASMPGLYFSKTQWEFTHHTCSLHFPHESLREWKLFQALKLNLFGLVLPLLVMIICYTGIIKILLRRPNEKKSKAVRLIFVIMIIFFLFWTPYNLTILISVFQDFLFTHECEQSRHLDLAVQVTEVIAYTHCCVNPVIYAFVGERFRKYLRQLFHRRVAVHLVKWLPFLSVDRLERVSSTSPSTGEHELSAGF

[4] = target: Mitogen-activated protein kinase 14 (Homo sapiens) (UniProt Q16539); assay: Binding affinity to p38alpha
Neutrophil [5] = assay: Reduction of IL8-stimulated F-actin polymerization in human neutrophils; assay type: functional; set-up: scale not given: the % may be the effect or the level left
Outline: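 Donor neutrophils were incubated ± compound, washed three times, then stimulated 30 min with medium or 100 nM IL8. Cytospins were stained with Alexa Fluor 488-phalloidin and examined by fluorescence microscopy. Mean fluorescence density came from linear per-cell measurement across ≥5 random fields per slide, in duplicate, ≥3 experiments. Values were given as area percentage, mean ± SD.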

[6] = target: T2, Tyrosine-protein kinase ZAP-70 (Homo sapiens) (UniProt P43403); assay: Binding affinity to Zap70
T2 sequence (whole entry): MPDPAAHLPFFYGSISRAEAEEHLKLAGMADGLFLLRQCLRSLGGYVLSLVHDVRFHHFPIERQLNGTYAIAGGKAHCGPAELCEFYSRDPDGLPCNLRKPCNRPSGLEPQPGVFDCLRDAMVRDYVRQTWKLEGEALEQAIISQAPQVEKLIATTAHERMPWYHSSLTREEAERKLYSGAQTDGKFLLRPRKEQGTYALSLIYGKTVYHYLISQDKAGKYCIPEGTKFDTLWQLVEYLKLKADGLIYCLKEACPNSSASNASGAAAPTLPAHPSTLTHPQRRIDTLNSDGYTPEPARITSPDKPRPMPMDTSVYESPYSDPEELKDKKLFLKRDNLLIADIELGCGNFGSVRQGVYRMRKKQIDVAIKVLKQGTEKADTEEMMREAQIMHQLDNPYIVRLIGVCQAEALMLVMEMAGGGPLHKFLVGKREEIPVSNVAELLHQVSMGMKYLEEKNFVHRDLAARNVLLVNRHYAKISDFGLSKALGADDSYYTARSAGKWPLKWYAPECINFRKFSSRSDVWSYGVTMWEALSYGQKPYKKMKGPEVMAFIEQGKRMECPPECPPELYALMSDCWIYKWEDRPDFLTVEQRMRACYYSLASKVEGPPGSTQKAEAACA

[7] = target: Tyrosine-protein kinase Fgr (Homo sapiens) (UniProt P09769); assay: Binding affinity to Fgr
[8] = target: T3, C-X-C chemokine receptor type 1 (Homo sapiens) (UniProt P25024); assay: Binding affinity to CXCR1
T3 sequence (whole entry): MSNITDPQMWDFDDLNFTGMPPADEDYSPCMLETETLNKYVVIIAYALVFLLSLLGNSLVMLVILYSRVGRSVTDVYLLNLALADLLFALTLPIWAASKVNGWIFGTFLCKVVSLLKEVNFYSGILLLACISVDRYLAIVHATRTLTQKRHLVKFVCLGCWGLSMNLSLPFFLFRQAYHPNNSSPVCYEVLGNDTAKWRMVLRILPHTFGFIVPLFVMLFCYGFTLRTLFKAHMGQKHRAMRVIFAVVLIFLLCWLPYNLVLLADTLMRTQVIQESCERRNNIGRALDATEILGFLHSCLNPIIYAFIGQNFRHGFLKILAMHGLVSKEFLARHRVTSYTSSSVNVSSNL

[9] = target: Mitogen-activated protein kinase 8 (Homo sapiens) (UniProt P45983); assay: Binding affinity to JNK1
[10] = target: Mitogen-activated protein kinase 11 (Homo sapiens) (UniProt Q15759); assay: Binding affinity to p38beta2
[11] = target: Tyrosine-protein kinase HCK (Homo sapiens) (UniProt P08631); assay: Binding affinity to Hck
Neutrophil [12] = assay: Inhibition of fMLP-induced neutrophil chemotaxis after 45 mins by Boyden chamber assay; assay type: functional, cell-based; conditions: Homo sapiens
Outline: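 Leading-front Boyden assay with donor neutrophils. Cells were preincubated 15 min at room temperature ± compound. Then 4 × 10⁵ cells were placed above a 3 µm cellulose ester filter, with IL8 or fMLP below. After 45 min at 37 °C, filters were hematoxylin-stained and the leading-front distance was read at ×400, 5 fields per filter, in duplicate. Net migration = stimulated minus spontaneous. IC₅₀ came from nonlinear regression, ≥3 experiments.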

[13] = target: C-C chemokine receptor type 2 (Homo sapiens) (UniProt P41597); assay: Binding affinity to CCR2
[14] = target: T4, C-C chemokine receptor type 3 (Homo sapiens) (UniProt P51677); assay: Binding affinity to CCR3
T4 sequence (whole entry): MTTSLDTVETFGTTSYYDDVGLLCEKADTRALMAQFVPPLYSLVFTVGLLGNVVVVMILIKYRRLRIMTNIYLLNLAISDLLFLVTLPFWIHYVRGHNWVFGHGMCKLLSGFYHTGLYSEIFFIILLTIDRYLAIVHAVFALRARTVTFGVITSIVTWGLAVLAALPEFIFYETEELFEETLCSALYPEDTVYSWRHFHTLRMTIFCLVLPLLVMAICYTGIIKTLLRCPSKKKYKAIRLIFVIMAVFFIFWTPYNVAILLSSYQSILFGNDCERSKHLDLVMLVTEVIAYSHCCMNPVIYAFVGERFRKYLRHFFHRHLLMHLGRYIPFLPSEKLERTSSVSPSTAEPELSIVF

[15] = target: Mitogen-activated protein kinase 3 (Homo sapiens) (UniProt P27361); assay: Binding affinity to ERK1
[16] = target: T5, C-X-C chemokine receptor type 2 (Homo sapiens) (UniProt P25025); assay: Binding affinity to CXCR2
T5 sequence (whole entry): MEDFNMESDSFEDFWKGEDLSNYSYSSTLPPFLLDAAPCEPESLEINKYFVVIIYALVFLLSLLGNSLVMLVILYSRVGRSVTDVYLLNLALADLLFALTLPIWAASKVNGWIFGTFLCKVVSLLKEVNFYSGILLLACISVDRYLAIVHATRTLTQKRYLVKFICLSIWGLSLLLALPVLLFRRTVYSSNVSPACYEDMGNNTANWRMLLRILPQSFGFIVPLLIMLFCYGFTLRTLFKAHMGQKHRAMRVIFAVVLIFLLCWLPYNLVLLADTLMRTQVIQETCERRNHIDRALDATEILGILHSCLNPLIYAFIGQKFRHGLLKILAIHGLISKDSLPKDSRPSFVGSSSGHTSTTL

RAC-alpha serine/threonine-protein kinase (Homo sapiens), sequence (P31749 whole entry): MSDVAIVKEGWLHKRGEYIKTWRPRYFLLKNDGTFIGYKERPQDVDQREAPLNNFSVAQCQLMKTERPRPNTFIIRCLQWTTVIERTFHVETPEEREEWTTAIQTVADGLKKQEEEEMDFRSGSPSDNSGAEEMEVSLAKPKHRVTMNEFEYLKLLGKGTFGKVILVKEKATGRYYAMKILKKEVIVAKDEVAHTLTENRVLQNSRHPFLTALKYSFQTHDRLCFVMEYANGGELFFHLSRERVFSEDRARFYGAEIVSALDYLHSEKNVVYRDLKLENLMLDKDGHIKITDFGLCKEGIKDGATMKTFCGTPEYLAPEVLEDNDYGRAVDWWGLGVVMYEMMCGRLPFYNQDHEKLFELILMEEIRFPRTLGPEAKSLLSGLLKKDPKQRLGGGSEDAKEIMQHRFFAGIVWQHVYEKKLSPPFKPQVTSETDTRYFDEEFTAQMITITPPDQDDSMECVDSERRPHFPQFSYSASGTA
Mitogen-activated protein kinase 3 (Homo sapiens), sequence (P27361 whole entry): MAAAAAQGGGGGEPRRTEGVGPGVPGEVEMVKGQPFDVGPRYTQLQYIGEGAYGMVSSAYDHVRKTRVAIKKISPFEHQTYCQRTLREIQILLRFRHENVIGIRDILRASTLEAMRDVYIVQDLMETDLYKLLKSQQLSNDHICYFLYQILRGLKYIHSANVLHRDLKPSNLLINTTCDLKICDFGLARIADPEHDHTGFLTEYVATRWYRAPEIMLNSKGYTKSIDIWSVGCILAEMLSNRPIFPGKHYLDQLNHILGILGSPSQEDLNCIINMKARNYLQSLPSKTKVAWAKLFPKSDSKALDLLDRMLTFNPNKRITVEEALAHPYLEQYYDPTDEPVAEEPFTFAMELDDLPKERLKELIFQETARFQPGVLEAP
Proto-oncogene tyrosine-protein kinase Src (Homo sapiens), sequence (P12931 2-536 limits assumed): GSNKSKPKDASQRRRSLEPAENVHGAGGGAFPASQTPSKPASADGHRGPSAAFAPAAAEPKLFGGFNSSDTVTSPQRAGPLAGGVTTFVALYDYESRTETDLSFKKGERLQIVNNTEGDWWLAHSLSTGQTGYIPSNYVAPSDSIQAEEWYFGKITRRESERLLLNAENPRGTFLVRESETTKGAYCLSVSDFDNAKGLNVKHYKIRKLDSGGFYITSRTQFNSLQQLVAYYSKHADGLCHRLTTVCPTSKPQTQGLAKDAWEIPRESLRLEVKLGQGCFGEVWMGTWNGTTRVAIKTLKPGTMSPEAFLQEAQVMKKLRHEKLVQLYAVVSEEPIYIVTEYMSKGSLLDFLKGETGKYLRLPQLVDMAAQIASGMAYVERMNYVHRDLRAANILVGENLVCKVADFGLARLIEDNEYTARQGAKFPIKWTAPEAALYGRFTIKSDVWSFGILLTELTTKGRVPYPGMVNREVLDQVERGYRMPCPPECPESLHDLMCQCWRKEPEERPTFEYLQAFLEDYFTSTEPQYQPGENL
Mitogen-activated protein kinase 14 (Homo sapiens), sequence (Q16539 whole entry): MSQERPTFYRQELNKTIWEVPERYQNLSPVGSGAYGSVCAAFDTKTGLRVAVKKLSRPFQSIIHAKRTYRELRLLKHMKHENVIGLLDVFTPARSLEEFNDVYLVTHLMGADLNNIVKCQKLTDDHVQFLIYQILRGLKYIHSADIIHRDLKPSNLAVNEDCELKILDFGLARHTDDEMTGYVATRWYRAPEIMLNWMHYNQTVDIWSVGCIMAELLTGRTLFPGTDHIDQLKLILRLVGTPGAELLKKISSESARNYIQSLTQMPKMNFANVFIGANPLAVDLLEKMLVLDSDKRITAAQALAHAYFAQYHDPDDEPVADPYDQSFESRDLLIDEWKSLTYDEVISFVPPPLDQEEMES
Tyrosine-protein kinase Fgr (Homo sapiens), sequence (P09769 2-529 limits assumed): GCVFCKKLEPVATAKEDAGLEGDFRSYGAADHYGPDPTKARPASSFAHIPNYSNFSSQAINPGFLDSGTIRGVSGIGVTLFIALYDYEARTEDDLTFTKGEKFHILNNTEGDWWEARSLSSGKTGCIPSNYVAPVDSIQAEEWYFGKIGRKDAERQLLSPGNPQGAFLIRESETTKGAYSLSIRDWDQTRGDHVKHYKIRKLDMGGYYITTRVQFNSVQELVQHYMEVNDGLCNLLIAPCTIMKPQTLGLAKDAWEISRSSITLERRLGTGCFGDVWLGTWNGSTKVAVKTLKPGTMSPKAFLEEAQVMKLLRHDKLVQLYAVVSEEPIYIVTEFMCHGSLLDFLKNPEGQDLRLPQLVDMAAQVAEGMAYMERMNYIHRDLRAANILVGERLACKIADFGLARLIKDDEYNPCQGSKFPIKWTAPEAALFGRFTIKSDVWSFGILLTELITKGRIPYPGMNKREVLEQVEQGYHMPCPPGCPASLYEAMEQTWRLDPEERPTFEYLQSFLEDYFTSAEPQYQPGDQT
Mitogen-activated protein kinase 8 (Homo sapiens), sequence (P45983 whole entry): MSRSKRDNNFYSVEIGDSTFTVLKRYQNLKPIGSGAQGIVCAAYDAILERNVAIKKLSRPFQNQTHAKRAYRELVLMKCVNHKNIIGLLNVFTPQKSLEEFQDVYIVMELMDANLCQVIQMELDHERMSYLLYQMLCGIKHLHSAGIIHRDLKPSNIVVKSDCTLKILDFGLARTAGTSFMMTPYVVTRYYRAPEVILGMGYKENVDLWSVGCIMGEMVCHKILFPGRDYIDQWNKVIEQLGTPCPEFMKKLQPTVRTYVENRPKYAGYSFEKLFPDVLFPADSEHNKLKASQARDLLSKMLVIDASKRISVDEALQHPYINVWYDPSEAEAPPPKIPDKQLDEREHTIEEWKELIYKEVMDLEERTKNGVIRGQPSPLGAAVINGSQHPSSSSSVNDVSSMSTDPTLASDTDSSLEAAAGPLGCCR
C-C chemokine receptor type 2 (Homo sapiens), sequence (P41597 whole entry, looked up): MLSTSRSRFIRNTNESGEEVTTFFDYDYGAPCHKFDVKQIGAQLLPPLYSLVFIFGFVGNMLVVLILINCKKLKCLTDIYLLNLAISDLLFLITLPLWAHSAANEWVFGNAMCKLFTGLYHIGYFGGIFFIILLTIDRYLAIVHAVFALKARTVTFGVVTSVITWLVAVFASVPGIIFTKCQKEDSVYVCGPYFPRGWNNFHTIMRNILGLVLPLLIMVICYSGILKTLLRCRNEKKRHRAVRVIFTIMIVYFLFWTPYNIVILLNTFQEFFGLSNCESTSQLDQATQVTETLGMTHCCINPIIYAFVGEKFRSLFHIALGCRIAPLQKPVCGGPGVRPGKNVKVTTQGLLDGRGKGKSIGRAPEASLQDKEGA
Mitogen-activated protein kinase 11 (Homo sapiens), sequence (Q15759 whole entry): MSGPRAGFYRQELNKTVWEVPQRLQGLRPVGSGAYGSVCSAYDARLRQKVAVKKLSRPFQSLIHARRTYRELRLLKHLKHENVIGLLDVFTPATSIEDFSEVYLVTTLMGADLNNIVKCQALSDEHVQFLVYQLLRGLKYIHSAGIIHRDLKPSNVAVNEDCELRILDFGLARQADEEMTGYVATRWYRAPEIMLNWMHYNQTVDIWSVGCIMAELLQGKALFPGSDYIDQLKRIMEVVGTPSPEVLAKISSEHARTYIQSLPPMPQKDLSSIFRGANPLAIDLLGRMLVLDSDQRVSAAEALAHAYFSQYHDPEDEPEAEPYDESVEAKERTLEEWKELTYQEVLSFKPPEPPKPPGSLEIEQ
Tyrosine-protein kinase HCK (Homo sapiens), sequence (P08631 2-526 limits assumed): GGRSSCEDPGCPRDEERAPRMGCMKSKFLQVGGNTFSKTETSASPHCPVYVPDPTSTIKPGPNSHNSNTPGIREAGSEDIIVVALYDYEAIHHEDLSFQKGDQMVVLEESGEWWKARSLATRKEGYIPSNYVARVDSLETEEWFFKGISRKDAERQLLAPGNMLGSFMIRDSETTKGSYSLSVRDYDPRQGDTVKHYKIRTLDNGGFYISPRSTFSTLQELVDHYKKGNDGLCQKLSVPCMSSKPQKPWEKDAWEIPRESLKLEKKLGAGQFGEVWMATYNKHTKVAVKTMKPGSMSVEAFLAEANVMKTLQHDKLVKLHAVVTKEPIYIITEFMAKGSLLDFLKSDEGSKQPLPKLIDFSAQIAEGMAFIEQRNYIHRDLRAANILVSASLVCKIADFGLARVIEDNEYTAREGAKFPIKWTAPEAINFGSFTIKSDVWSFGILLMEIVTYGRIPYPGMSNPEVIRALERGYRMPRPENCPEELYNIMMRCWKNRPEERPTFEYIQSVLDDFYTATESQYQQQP

For CCOC(=O)c1cnn(CC(O)c2ccccc2)c1NC(=O)NCc1ccccc1 (stereo not drawn), the Activity [1] was “inactive”, the Activity [2] was “inactive” and the Activity [3] was “inactive”. The Activity [4] was “inactive”, the Activity (Neutrophil [5]) was 69% and the Activity [6] was “inactive”. For the same molecule, the Activity [7] was “inactive”, the Activity [8] was “inactive” and the Activity [9] was “inactive”. For the same molecule, the Activity [10] was “inactive”, the Activity [11] was “inactive” and the Activity (Neutrophil [12]) was “inactive”. For the same molecule, the Activity [13] was “inactive”, the Activity [14] was “inactive” and the Activity [15] was “inactive”. For the same molecule, the Activity [16] was “inactive”.
With CCOC(=O)c1cnn(CC(O)c2ccccc2)c1NC(=O)Nc1ccccc1 (stereo not drawn) the Activity [1] was “inactive”, the Activity [2] was “inactive” and the Activity [3] was “inactive”. For the same molecule, the Activity [4] was “inactive”, the Activity (Neutrophil [5]) was 97% and the Activity [6] was “inactive”. For the same molecule, the Activity [7] was “inactive”, the Activity [8] was “inactive” and the Activity [9] was “inactive”. For the same molecule, the Activity [10] was “inactive”, the Activity [11] was “inactive” and the Activity (Neutrophil [12]) was “inactive”. The Activity [13] was “inactive”, the Activity [14] was “inactive” and the Activity [15] was “inactive”. For the same molecule, the Activity [16] was “inactive”.
In the case of CCOC(=O)c1cnn(CC(O)c2ccccc2)c1NC(=O)NC(C)C (stereo not drawn), the Activity [1] is reported as “inactive”, the Activity [2] is reported as “inactive” and the Activity [3] is reported as “inactive”. For the same molecule, the Activity [4] was “inactive”, the Activity (Neutrophil [5]) was 97% and the Activity [6] was “inactive”. The Activity [7] was “inactive”, the Activity [8] was “inactive” and the Activity [9] was “inactive”. For the same molecule, the Activity [10] was “inactive”, the Activity [11] was “inactive” and the Activity (Neutrophil [12]) was “inactive”. For the same molecule, the Activity [13] was “inactive”, the Activity [14] was “inactive” and the Activity [15] was “inactive”. For the same molecule, the Activity [16] was “inactive”.
